Data on one compound can be found in ChEMBL document CHEMBL4330076, “Quinazolin-2,4-dione-Based Hydroxamic Acids as Selective Histone Deacetylase-6 Inhibitors for Treatment of Non-Small Cell Lung Cancer” (J Med Chem, 2019).

Data set [1] has as its system Lewis lung carcinoma cell line. The data set can be described thus: Cytotoxicity against mouse LL/2 cells at 4 uM after 72 hrs by MTT assay relative to control. The class given is functional. In a few lines: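 Mouse LL/2 cells treated with inhibitor alone or combined with paclitaxel for 3 days. Viability measured by MTT assay relative to untreated control.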
The test system of data set [2] is Lewis lung carcinoma cell line. In words: Potentiation of paclitaxel-induced cytotoxicity in mouse LL/2 cells assessed as combination index up to 10 uM after 72 hrs by Chou-Talalay method. The class given is functional.
Data set [3] concerns Lewis lung carcinoma cell line. In words: Induction of apoptosis in mouse LL/2 cells assessed as late apoptotic cells at 4 uM after 24 hrs by Annexin V/propidium iodide staining-based flow cytometric analysis (reference value: 8.7%). The class given is functional. On the technique in general: In flow cytometry, cells or beads pass a laser one at a time.
For data set [4], the system named is Lewis lung carcinoma cell line. In words: Induction of apoptosis in mouse LL/2 cells assessed as late apoptotic cells at 4 uM after 24 hrs in presence of paclitaxel by Annexin V/propidium iodide staining-based flow cytometric analysis (reference value: 8.7%). The class given is functional.
Data set [5] has as its system A549. The data set can be described thus: Induction of apoptosis in human A549 cells assessed as early apoptotic cells at 4 uM after 24 hrs by Annexin V/propidium iodide staining-based flow cytometric analysis (reference value: 1.2%). Type of data set: functional.
Data set [6] has as its system A549. The data set can be described thus: Induction of apoptosis in human A549 cells assessed as necrotic cells at 4 uM after 24 hrs by Annexin V/propidium iodide staining-based flow cytometric analysis (reference value: 1.1%). Type of data set: functional.
The test system of data set [7] is A549. In words: Induction of apoptosis in human A549 cells assessed as early apoptotic cells at 4 uM after 24 hrs in presence of paclitaxel by Annexin V/propidium iodide staining-based flow cytometric analysis (reference value: 1.2%). The class given is functional.
For data set [8], the system named is A549. The data set can be described thus: Induction of apoptosis in human A549 cells assessed as late apoptotic cells at 4 uM after 24 hrs in presence of paclitaxel by Annexin V/propidium iodide staining-based flow cytometric analysis (reference value: 1.6%). The class given is functional.
The test system of data set [9] is A549. The data set can be described thus: Induction of apoptosis in human A549 cells assessed as necrotic cells at 4 uM after 24 hrs in presence of paclitaxel by Annexin V/propidium iodide staining-based flow cytometric analysis (reference value: 1.1%). Type of data set: functional.
Data set [10] is described as follows: Ratio of compound AUC (0 to 24 hrs) to ACY-1215 AUC (0 to 24 hrs) in C57BL/6 mouse lung at 40 mg/kg, po administered via gavage by LC-MS/MS analysis. The class given is ADME, organism-based. The note with it: in vivo.
Data set [11] is described as follows: Ratio of compound AUC (0 to 24 hrs) to ACY-1215 AUC (0 to 24 hrs) in C57BL/6 mouse liver at 40 mg/kg, po administered via gavage by LC-MS/MS analysis. The class given is ADME, organism-based. To be noted: in vivo.
A short description of data set [12]: Ratio of compound AUC (0 to 24 hrs) to ACY-1215 AUC (0 to 24 hrs) in C57BL/6 mouse kidney at 40 mg/kg, po administered via gavage by LC-MS/MS analysis. Type of data set: ADME, organism-based. The note with it: in vivo.
Data set [13] is described as follows: Ratio of compound AUC (0 to 24 hrs) to ACY-1215 AUC (0 to 24 hrs) in C57BL/6 mouse plasma at 40 mg/kg, po administered via gavage by LC-MS/MS analysis. Type of data set: ADME, organism-based. The note with it: in vivo.
The nature of data set [14]: Drug uptake in C57BL/6 mouse liver at 40 mg/kg, po administered via gavage by LC-MS/MS analysis. The class given is ADME, organism-based. To be noted: in vivo.

Where only a bound is given, the exact number is not on record here.

With `O=C(NO)c1ccc(Cn2c(=O)n(CCc3ccccc3)c(=O)c3ccccc32)cc1`, the Activity in [1] was determined as 10%; in [3], 10.4%; in [4], 21.2%; with A549 [5], 1.3%; with A549 [6], 0.7%; in the data set with A549 [7] it was 5.4%. Besides, the Activity in the data set on A549 [8] came out at 1.3%; in the data set on A549 [9], 0.5%. Further, the CI in data set [2] is listed as <1. Also, the “Ratio AUC” value in [10] was found to be 2.1; in data set [11], 4.4; in data set [12], 0.8; in [13], 0.2. The Drug uptake in data set [14] was determined as 782 ng/g.
